# The list is not random: actives were taken first. Their share in the collection is about 2.2%.
# LEDGF integ inh = blocks HIV-1 LEDGF/p75-dependent DNA integration | TR-FRET IN-LEDGF/p75 DNA integration, Eu/Cy5 | inhibition, % at 3.7 µM | actives 0.64% (n = 370,000);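 active = inhibition above the screen-wide mean plus 3 SD, cut at about 13% in these data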;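 also: signal is the Cy5 over europium emission ratio at 671 and 618 nm; 0% = plate median of compound wells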
# SIAE inh = blocks human sialic acid acetylesterase. Q9HAT2. SIAE FP-Rh probe binding, fluorescence polarization. inhibition, % at 9.66 µM. actives 0.69% (n = 370,000);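 active = inhibition above a cutoff: mean of compounds within the control limits plus 3 SD of those, cut at about 17% in these data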;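 also: 0% = plate median of compound wells and 100% = probe without SIAE protein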
# Target sequence (Q9HAT2 whole entry, looked up): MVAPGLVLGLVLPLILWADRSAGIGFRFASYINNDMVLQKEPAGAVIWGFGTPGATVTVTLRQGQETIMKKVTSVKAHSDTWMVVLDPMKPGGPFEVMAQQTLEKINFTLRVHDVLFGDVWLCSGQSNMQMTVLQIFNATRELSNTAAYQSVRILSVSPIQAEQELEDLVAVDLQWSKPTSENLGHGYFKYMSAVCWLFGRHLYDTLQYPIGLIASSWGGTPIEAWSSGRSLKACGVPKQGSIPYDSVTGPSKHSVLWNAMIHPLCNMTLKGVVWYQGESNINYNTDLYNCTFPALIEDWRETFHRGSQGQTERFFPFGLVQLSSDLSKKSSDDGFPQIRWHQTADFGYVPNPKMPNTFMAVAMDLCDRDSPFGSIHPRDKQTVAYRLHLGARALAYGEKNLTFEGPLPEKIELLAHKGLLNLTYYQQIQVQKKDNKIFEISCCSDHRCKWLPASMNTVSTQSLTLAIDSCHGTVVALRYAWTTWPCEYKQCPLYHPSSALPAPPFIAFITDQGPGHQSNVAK
# HTRA1 inh = HTRA1 (human) protease inhibition. recombinant HTRA1, FP-rhodamine activity-based probe, fluorescence polarization. inhibition, % at 5.96 µM. actives 0.5% (n = 340,000); in the data active = inhibition above about 36%;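 also: 0% = enzyme with DMSO and 100% = wells lacking enzyme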
# TCR CD3 inh = human TCR-CD3 binding inhibition | TAMRA-labeled TCR probe fluorescence, biochemical | inhibition, % at 9.4 µM | actives 0.37% (n = 360,000) | AID 651800; in the data active = inhibition above about 19%;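 also: recombinant mutant TCR 2C K166C tagged with TAMRA read by polarization; 0% = receptor in buffer alone and 100% = receptor with positive control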
# mABHD4 FP = ABHD4 (mouse) inhibition, primary FP screen | Q8VD66 | purified mABHD4, FP-Rh probe fluorescence polarization | inhibition, % at 8.92 µM | actives 0.54% (n = 370,000) | AID 720543;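 active = inhibition exceeding the mean over every tested compound plus 3 SD, cut at about 30% in these data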;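 also: 0% = plate median of compound wells and 100% = S159A mutant with DMSO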
#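 Assay system: mouse ABHD4 enzyme, wild type / Also added: fluorescent activity-based probe FP-Rh / Doses: single nominal dose of 8.92 µM, 0.89% DMSO final / Timing: 45 min compound pre-incubation plus 60 min probe step, 25 °C / Signal: FP readout, ex 525 nm / em 598 nm / Control set: S159A mutant/DMSO as 100%, compound-well median as 0%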
# TDP2 absorb = TDP2 (human) inhibition, absorbance primary screen | O95551 | recombinant TDP2, T5PNP hydrolysis, p-nitrophenol absorbance 415 nm | inhibition, % at 12.8 µM | actives 0.34% (n = 370,000) | AID 720702;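 active = inhibition above the mean of all tested compounds plus 3 SD, set per campaign, cut at about 25% in these data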;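 also: 0% = DMSO with enzyme and 100% = buffer with substrate but no TDP2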
#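 System – recombinant human TDP2 · Quantity – TDP2 enzyme at 120 nM final · Doses – single concentration, 12.8 µM nominal, with 1% DMSO · Incubation – 2 h at 37 °C · Measured by – epi absorbance of p-nitrophenol freed from T5PNP by hydrolysis · Read-out – % inhibition relative to enzyme-containing and enzyme-free wells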
# ABHD4 confirm = ABHD4 (mouse) inhibition, FP confirmation; inhibition, % at 8.92 µM; AID 720658; actives 55% (n = 1,800); purified mABHD4, FP-Rh probe fluorescence polarization; shares compounds with mABHD4 FP;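 active = mean inhibition across replicates above the hit cutoff set in the primary screen, cut at about 30% in these data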;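 also: 0% = wild-type ABHD4 with DMSO and 100% = catalytically dead S159A mutant with DMSO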
# TDP2 confirm = confirmation of human TDP2 inhibitors; actives 22% (n = 1,100); recombinant human TDP2, absorbance read-out; shares compounds with TDP2 absorb; inhibition, % at 12.8 µM; in the data active = inhibition above about 25%;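 also: 0% = vehicle with enzyme and 100% = no enzyme buffer only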
# IN multimer up = counter-screen for LEDGF/p75 integration inhibitors: HIV-1 integrase multimerization activators | shares compounds with LEDGF integ inh | TR-FRET HIV-1 integrase multimerization, biochemical | activation, % at 7.7 µM | actives 17% (n = 2,000); in the data active = activation above about 8.9%
# TR-FRET interf = counter-screen for LEDGF/p75 integration inhibitors: TR-FRET optical interference; shares compounds with LEDGF integ inh; TR-FRET optical interference counterscreen, HIV-1 IN multimerization; 2,000 tested, under 10 active; inhibition, % at 7.7 µM;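 active = inhibition above the mean over all tested compounds plus 3 SD, which no compound reached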;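 also: 0% = integrase with antibodies and DMSO and 100% = antibodies without integrase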
# IN-LEDGF confirm = LEDGF/p75-dependent HIV-1 integration inhibition, confirmation; TR-FRET LEDGF/p75-dependent HIV-1 integration, biochemical; actives 36% (n = 2,000); inhibition, % at 3.7 µM; AID 1053136; shares compounds with LEDGF integ inh; in the data active = inhibition above about 14%
# SIAE inh conf = human SIAE inhibition, confirmation. inhibition, % at 9.66 µM. actives 13% (n = 2,300). shares compounds with SIAE inh. AID 1117263. SIAE FP-Rh activity-based probe, fluorescence polarization;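 active = mean inhibition of the replicates above the hit cutoff set in the primary screen, cut at about 17% in these data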;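 also: 0% = SIAE with DMSO and probe and 100% = probe without SIAE; inhibitors lower polarization as more probe stays unbound to SIAE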
# * = called active by the depositor; · = no result given; ! = not confirmed by another sample.
SMILES,LEDGF integ inh,SIAE inh,HTRA1 inh,TCR CD3 inh,mABHD4 FP,TDP2 absorb,ABHD4 confirm,TDP2 confirm,SIAE inh conf,others
CCC(=O)Nc1sc2c(c1C(N)=O)CCC2,0,5,1,2,-10,-3,·,·,·,
Cc1cccc(C)c1-n1nnnc1C1(C)CCC(=O)N1CCCn1ccnc1 (configuration not stated),4,0,·,-11,9,16,·,·,·,
O=C(NNc1nc2c(F)cccc2s1)c1cc(=O)c2ccccc2o1,-6,18*,22,8,39*,-6,30*,·,-4,
COc1cc(C=C2C(=O)C=CC2=O)ccc1O,93*,9,·,16,37*,9,0,·,·,IN multimer up=7;TR-FRET interf=-37;IN-LEDGF confirm=24*
CCN(Cc1ccccc1)C(=O)CCCN1C(=O)COc2ccc(C)cc21,-4,-2,·,·,3,1,·,·,·,
CN(C)c1ccc(NC(=O)Nc2ccc3c(c2)c(=O)n(C)n3Cc2ccc(Cl)cc2)cc1,3,27*,·,-2,43*,-3,26,·,15,
O=C(/C=C/c1ccc([N+](=O)[O-])cc1)/C=C/c1ccco1,22*,10,33,1,39*,13,33*,·,·,IN multimer up=0;TR-FRET interf=-1;IN-LEDGF confirm=47*
Cc1cc2cc(CNC(=O)c3ccc(S(=O)(=O)N4CCCCC4)cc3)ccc2n1C,7,35*,-6,85*,87*,-15,-11,·,-13,
Cc1cc2c(NC(=O)Nc3ccc(C(F)(F)F)cc3)cccc2nn1,30*,-25,35,6,109*,23,-101,·,·,IN multimer up=8;TR-FRET interf=-28;IN-LEDGF confirm=6
O=C1C(O)=C(O)C(=O)c2ccccc21,16*,2,9,-5,24,57*,·,72*,·,IN multimer up=3;TR-FRET interf=-10;IN-LEDGF confirm=41*
COc1ccc2c(c1)c(/C=N/Nc1nc3ccccc3[nH]1)c(C)n2C,-8,32*,29,-6,33*,-18,59*,·,30*,
CC1(C)Oc2cc(N)c([N+](=O)[O-])cc2O1,45*,6,7,3,41*,5,-11,·,·,IN multimer up=0;TR-FRET interf=-1;IN-LEDGF confirm=-6
CC(C)N(C(=O)Nc1ccc2nsnc2c1)C(C)C,51*,2,·,5,10,88*,·,61*,·,IN multimer up=2;TR-FRET interf=-7;IN-LEDGF confirm=75*
O=C(CSc1nnc(-c2ccco2)c(-c2ccco2)n1)Nc1ccccc1,38*,9,18,9,51*,-7,39*,·,·,IN multimer up=3;TR-FRET interf=-15;IN-LEDGF confirm=55*
COc1ccc(N)c2c1OCCC2=O,19*,12,7,-2,6,34*,·,-2,·,IN multimer up=-1;TR-FRET interf=2;IN-LEDGF confirm=-5
C=C(C)C(=O)Oc1ccc(N=Nc2ccc(C)cc2)ccc1=O,18*,18*,·,9,50*,6,59*,·,6,IN multimer up=31*;TR-FRET interf=-157;IN-LEDGF confirm=26*
CN1CCS/C1=C/C=C1/SC(=S)N(Cc2ccccc2)C1=O,-2,22*,3,1,86*,5,20,·,22*,
O=C(Nc1cc(S(=O)(=O)N2CCCCCC2)ccc1OCC(F)(F)F)c1cnccn1,3,-1,-11,10,0,11,·,·,·,
COc1ccc(-c2csc(N(CCCN(C)C)C(=O)c3ccc(F)cc3)n2)cc1,-1,2,-9,0,6,7,·,·,·,
Cc1ccc(S(=O)(=O)NC2=C(N3CCN(c4ccccc4F)CC3)C(=O)c3ccccc3C2=O)cc1,15*!,6,8,-7,22,25*!,·,1,·,IN multimer up=0;TR-FRET interf=2;IN-LEDGF confirm=2
COC(=O)Nc1nnc(-c2ccco2)s1,-1,7,·,2,5,3,·,·,·,
NC(=O)c1ncn2c(=O)n(CCCl)nnc12,0,5,·,1,10,-3,·,·,·,
COc1cc(F)c(C2=CC(=O)C[C@H](c3ccc(Cl)cc3)C2)cc1F,0,-16,-21,6,-9,-13,·,·,·,
Cc1ccccc1NC(=O)CN1CCCC1,0,0,0,3,9,3,·,·,·,
COc1ccc(N2CCN(c3ccc(NC(=O)/C=C\C(=O)O)cc3)CC2)cc1,9,18*,32,11,36*,4,-7,·,4,
SMILES,LEDGF integ inh,SIAE inh,HTRA1 inh,TCR CD3 inh,mABHD4 FP,TDP2 absorb,ABHD4 confirm,TDP2 confirm,SIAE inh conf,others
COc1ccc(OC)c(S(=O)(=O)Nc2ccc(C(=O)Nc3cc(C)on3)cc2)c1,0,1,·,·,-3,4,·,·,·,
COc1ccc(/C=N/c2c(-c3ccco3)nc3ccccn23)cc1OC,10,25*,26,5,44*,5,3,·,7,
O=C(C1COc2ccccc2O1)N1CCCC1 (configuration not stated),2,3,2,-2,4,-5,·,·,·,
CCOC(=O)C(=C1Nc2ccccc2N1)n1c(-c2ccco2)nc2ccccc21,3,18*,·,22*,32*,1,13,·,-2,
Cc1ccc(NC2=CC(=O)C(=O)c3ccccc32)cc1,23*,9,9,3,38*,70*,22,39*,·,IN multimer up=9.0*;TR-FRET interf=-32;IN-LEDGF confirm=40*
COc1ccc(Cl)cc1-c1cc(C(=O)NCc2ccccc2)[nH]n1,-2,-18,·,1,-23,-4,·,·,·,
O=C(O)COc1ccccc1/C=N/NC(=O)c1cc2ccccc2cc1O,-6,48*,14,5,37*,-7,12,·,53*,
O=Cc1ccc(O)c(O)c1,-12,2,2,-7,4,-7,·,·,·,

# High-throughput results: PubChem, The Scripps Research Institute Molecular Screening Center
